Calls of active or inactive are those of the source. The calls are words filed in the database; no cut-off is given here.
Columns and labels:
[1] = MRT in mouse tumor implanted with mouse 4T1 cells at 10 mg/kg,iv measured upto 72 hrs; assay type: ADME, organism-based, Neoplasm
[2] = AUC (0-t) in mouse plasma implanted with mouse 4T1 cells at 10 mg/kg,iv measured upto 72 hrs; assay type: ADME, organism-based; design: dose 10 mg/kg, time < 72 hrs, route iv
In short: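 4T1 tumor-bearing mice (4T1 cells implanted in the mammary fat pad) received a single iv dose of 10 mg/kg. Plasma and tumor tissue were sampled up to 72 h, with n = 6. Levels of parent and of released docetaxel were measured. AUC came from noncompartmental analysis, reported as mean ± SD.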

[3] = Drug concentration in rat plasma at 4 mg/kg,iv measured after 24 hrs; assay type: ADME, organism-based; settings: in vivo
In short: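 Rats received 4 mg/kg iv. Parent drug and released docetaxel were assayed in tissues and plasma from the first sampling at 0.25 h to 24 h. The lower limit of quantitation was 200 ng/g.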

[4] = Plasma protein binding in rat plasma incubated for 4 hrs; assay type: ADME, cell-free; settings: read-out: PPB (converted)
[5] = Drug metabolism in rat urine assessed as metabolite docetaxel formation at 4 mg/kg,iv measured after 24 hrs; assay type: ADME, organism-based; settings: in vivo
[6] = Volume of distribution at steady state in male Beagle dog at 1 mg/kg,iv measured upto 24 hrs; assay type: ADME, organism-based, Canis lupus familiaris; settings: in vivo, read-out: Vdss
[7] = Volume of distribution at steady state in rat at 8 mg/kg,iv measured upto 24 hrs; assay type: ADME, organism-based; settings: in vivo, read-out: Vdss
[8] = Clearance in female rat at 4 mg/kg,iv measured upto 24 hrs; assay type: ADME, organism-based; settings: in vivo
In short: (§1)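 Rats were given a single iv injection at 2, 4 or 8 mg/kg. Plasma parent drug and released docetaxel were followed over time. Cmax, Tmax, AUC, MRT, t1/2, CL and Vss were reported for males, females and all animals combined.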

[9] = MRT (0 to infinity) in Beagle dog at 1 mg/kg,iv measured upto 24 hrs; assay type: ADME, organism-based, Canis lupus familiaris; settings: in vivo
[10] = MRT (0 to infinity) in female rat at 8 mg/kg,iv measured upto 24 hrs; assay type: ADME, organism-based; settings: in vivo
[11] = AUC (0-infinity) in male Beagle dog at 1 mg/kg,iv measured upto 24 hrs; assay type: ADME, organism-based, Canis lupus familiaris; design: dose 1 mg/kg, time < 24 hrs, route iv; settings: in vivo
In short: (§2)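 Single iv dose: rats 2, 4 or 8 mg/kg by intravenous injection; Beagle dogs 1, 2 or 4 mg/kg by intravenous infusion. Plasma concentration–time data were analysed by sex and pooled. Reported parameters: Cmax, Tmax, AUC0−t, AUC0−∞, MRT0−∞, t1/2, CL, Vss, given as mean ± SD.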

[12] = AUC (0-infinity) in female rat at 4 mg/kg,iv measured upto 24 hrs; assay type: ADME, organism-based; design: time < 24 hrs, dose 4 mg/kg, route iv; settings: in vivo; in short: as §2
[13] = AUC (0-t) in male Beagle dog at 2 mg/kg,iv measured upto 24 hrs; assay type: ADME, organism-based, Canis lupus familiaris; design: dose 2 mg/kg, time < 24 hrs, route iv; settings: in vivo; in short: as §2
[14] = AUC (0-t) in male Beagle dog at 1 mg/kg,iv measured upto 24 hrs; assay type: ADME, organism-based, Canis lupus familiaris; design: dose 1 mg/kg, time < 24 hrs, route iv; settings: in vivo; in short: as §2
[15] = Tmax in rat at 2 mg/kg,iv measured upto 24 hrs; assay type: ADME, organism-based; settings: in vivo
[16] = Tmax in male rat at 4 mg/kg,iv measured upto 24 hrs; assay type: ADME, organism-based; settings: in vivo
[17] = Tmax in male Beagle dog at 1 mg/kg,iv measured upto 24 hrs; assay type: ADME, organism-based, Canis lupus familiaris; settings: in vivo
[18] = Tmax in Beagle dog at 4 mg/kg,iv measured upto 24 hrs; assay type: ADME, organism-based, Canis lupus familiaris; settings: in vivo
[19] = Cmax in male rat at 4 mg/kg,iv measured upto 24 hrs; assay type: ADME, organism-based; design: time < 24 hrs, dose 4 mg/kg, route iv; settings: in vivo; in short: as §1
MDA-MB-231 = test: Antitumor activity against human MDA-MB-231 cells xenografted with BALB/c mouse assessed as inhibition of tumor growth at 10 mg/kg,iv administrated once per week for 3 weeks; assay type: functional, organism-based
In short: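 BALB/c nu/nu mice given subcutaneous human tumour cells in the right flank; dosing began at about 100–120 mm3 mean volume; iv once weekly for 3 weeks, with equimolar parent drug as positive control; tumour volume and weight measured; n = 8, mean ± SEM, ANOVA and Student's t test.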

[20] = Drug metabolism in human hepatocytes assessed as MDA-205 metabolite formation at 20 uM incubated for 180 mins; assay type: ADME, cell-based, Hepatocyte; settings: 3 h
[21] = Drug metabolism in human hepatocytes assessed as docetaxel metabolite formation at 20 uM incubated for 180 mins; assay type: ADME, cell-based, Hepatocyte; settings: 3 h
[22] = Stability in monkey plasma assessed as compound remaining at 1 uM incubated for 6 hrs; assay type: ADME, cell-free, Macaca mulatta; settings: rhesus monkey
[23] = Stability in human plasma assessed as compound remaining at 40 uM incubated for 6 hrs; assay type: ADME, cell-free
A549 = test: Antiproliferative activity against human A549 cells assessed inhibition of cell growth incubated for 72 hrs by SRB assay; assay type: functional, cell-based; settings: A549, 72 h
4T1 [24] = test: Antitumor activity against mouse 4T1 cells implanted in BALB/c mouse assessed as decrease in spleen MDSC cells at 5 mg/kg,iv measured after 28 days (reference value: 38%); assay type: functional; design: scale not given: the % may be the effect or the level left; settings: time 28 day
4T1 [25] = test: Antitumor activity against mouse 4T1 cells implanted in BALB/c mouse assessed as decrease in lung MMP2 expression level at 5 to 20 mg/kg,iv administrated once per week for 4 weeks by western blot assay; assay type: functional, organism-based; settings: dose 5-20 mg/kg
In short: (§3)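 4T1 fat-pad model in BALB/c mice, iv once weekly for 4 weeks; MMP9, MMP2 and NOD1 in spleen, lung and tumour by western blot, β-actin loading control; bands averaged over five mice per group, representative of two independent experiments.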

4T1 [26] = test: Antitumor activity against mouse 4T1 cells implanted in BALB/c mouse assessed as increase in spleen NOD1 expression level at 5 to 20 mg/kg,iv administrated once per week for 4 weeks by western blot assay; assay type: functional, organism-based; settings: dose 5-20 mg/kg; in short: as §3
[27] = Cmax in mouse plasma implanted with mouse 4T1 cells at 5.7 mg/kg,iv measured upto 72 hrs; assay type: ADME, organism-based; design: dose 5.7 mg/kg, time < 72 hrs, route iv
[28] = Tmax in mouse plasma implanted with mouse 4T1 cells at 5.7 mg/kg,iv measured upto 72 hrs; assay type: ADME, organism-based
[29] = Toxicity in BALB/c mouse xenografted with human A549/Taxol cells assessed as side effects at 5.7 mg/kg,iv administrated once per week for 3 weeks; assay type: organism-based, A549/TR; settings: in vivo, 504 h
In short: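 Nude BALB/c nu/nu mice received subcutaneous human tumour cells into the right flank. Dosing started at mean tumour volume of 100–120 mm3, iv once weekly for 3 weeks; the taxane arm was an equimolar control. Body weight and overt side effects were monitored. Mean ± SEM, n = 8.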

4T1 [30] = test: Antitumor activity against mouse 4T1 cells implanted in BALB/c mouse assessed as decrease in serum MMP9 level at 5.7 mg/kg,iv administrated once per week for 4 weeks in presence of MDA-205 by ELISA; assay type: functional, organism-based
4T1 [31] = test: Antitumor activity against mouse 4T1 cells implanted in BALB/c mouse assessed as increase in tumor NOD1 expression level at 5.7 mg/kg,iv administrated once per week for 4 weeks by western blot assay; assay type: functional, organism-based
In short: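 Tumour-bearing BALB/c mice (4T1 cells into mammary fat pad) given iv saline vehicle or test agents once weekly for 4 weeks. Tumours excised and probed by western blot for MMP9, MMP2 and NOD1, β-actin as loading control. Bands averaged over five mice per group; representative of two independent experiments.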

4T1 [32] = test: Antitumor activity against mouse 4T1 cells implanted in BALB/c mouse assessed as decrease in tumor MMP2 expression level at 5.7 mg/kg,iv administrated once per week for 4 weeks in presence of compound 5b by western blot assay; assay type: functional, organism-based
In short: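 4T1 cells injected into mammary fat pads of BALB/c mice. Saline vehicle or test article given iv once weekly for 4 weeks. Spleen, lung and tumor lysates immunoblotted for MMP2/MMP9 with β-actin as loading control. Bands averaged over five mice per group, representative of two independent experiments.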

## CC(=O)O[C@@]12CO[C@@H]1C[C@H](O)[C@@]1(C)C(=O)[C@H](O)C3=C(C)[C@@H](OC(=O)[C@H](OC(=O)CCC(=O)NCCCC[C@H](NC(=O)CC[C@@H](NC(=O)[C@H](C)NC(=O)/C=C/c4ccc(F)cc4Cl)C(N)=O)C(=O)O)[C@@H](NC(=O)OC(C)(C)C)c4ccccc4)C[C@@](O)([C@@H](OC(=O)c4ccccc4)[C@H]21)C3(C)C
[1]
  MRT: 132 min
[2]
  AUC(0-t) at 72 h: 3.33 µM·h
[3]
  Drug uptake: 1%
[4]
  fraction unbound at 4 h: 0.007
[5]
  Drug metabolism: Metabolite_Detected
[6]
  Vd: 0.134 L/kg
[7]
  Vd: 0.096 L/kg
[8]
  clearance: 5.13 mL/min/kg
[9]
  MRT inf: 15.2 min
[10]
  MRT inf: 28.2 min
[11]
  AUC(0-inf): 1630 ng·h/mL
[12]
  AUC(0-inf): 13000 ng·h/mL
[13]
  AUC(0-t) at 24 h: 4840 ng·h/mL
[14]
  AUC(0-t) at 24 h: 1590 ng·h/mL
[15]
  Tmax: 4.98 min
[16]
  Tmax: 4.98 min
[17]
  Tmax: 30 min
[18]
  Tmax: 30 min
[19]
  Cmax: 37900 ng/mL
MDA-MB-231
  inhibition: Active
[20]
  Drug metabolism: Metabolite_Detected
[21]
  Drug metabolism: Metabolite_Detected
[22]
  Stability: Stable
[23]
  Stability: Stable
A549
  IC50: 16.3 nM
4T1 [24]
  Activity: 36.2%
4T1 [25]
  Activity: inactive
4T1 [26]
  Activity: Active

## CC(=O)O[C@@]12CO[C@@H]1C[C@H](O)[C@@]1(C)C(=O)[C@H](O)C3=C(C)[C@@H](OC(=O)[C@H](O)[C@@H](NC(=O)OC(C)(C)C)c4ccccc4)C[C@@](O)([C@@H](OC(=O)c4ccccc4)[C@H]21)C3(C)C [DOCETAXEL ANHYDROUS]
[27]
  Cmax: 8.09 µM
[28]
  Tmax: 1.8 min
[29]
  Activity: Non-Toxic
4T1 [30]
  Activity: Active
4T1 [31]
  Activity: inactive
4T1 [32]
  Activity: inactive

— ChEMBL document CHEMBL5252546, “Salutaxel, a Conjugate of Docetaxel and a Muramyl Dipeptide (MDP) Analogue, Acts as Multifunctional Prodrug That Inhibits Tumor Growth and Metastasis” (J Med Chem, 2018)
